From ChEMBL document CHEMBL1121831 (1981) come the findings set out here.

Test [1] concerns the target Dihydrofolate reductase (Lactobacillus casei) (UniProt P00381). Briefly: Compound is evaluated for binding to Lactobacillus casei dihydrofolate reductase using kinetic assay. The following applies: Lacticaseibacillus casei.
Test [2] has as its system L1210. As to the kind of experiment: Compound is evaluated for increase in life span against L1210 leukemia in mice, at dose 160 mg/kg. It counts as functional. The following applies: Mus musculus. The gist of the method: (§1)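 B6D2F1 mice were inoculated ip with 10⁵ L1210 cells on day 0. Drug was given ip on days 1, 4 and 7 (q3d) as a suspension in 10% Tween 80 or 1:1:8 emulphor–ethanol–water, or as the disodium salt in water. The read-out was median survival of treated versus control mice (T/C, days), expressed as % increase in life span.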

Test [3] has as its system Mus musculus. Briefly: Compound is evaluated for activity against L1210 leukemia in mice, at dose 80 mg/kg expressed as T/C=11/9. It counts as functional. A digest of the protocol:
(§2)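 B6D2F1 mice were inoculated ip with 10^5 L1210 cells on day 0. Test agents were given ip on days 1, 4 and 7 in 10% Tween 80 or a 1:1:8 emulphor-ethanol-water suspension; MTX was given ip as the disodium salt in water. Groups were mostly five mice. Read-out was median survival of treated vs control mice (days) and % increase in life span.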

Test [4] relates to Mus musculus. As to the kind of experiment: Compound is evaluated for activity against L1210 leukemia in mice, at dose 160 mg/kg expressed as T/C=13/9. It counts as functional. A digest of the protocol:
as §2

For test [5], the system named is L1210. As to the kind of experiment: Compound is tested for the inhibition of growth of murine leukemia cells (L1210). It counts as functional. The following applies: Mus musculus, read-out: ID50 (the source's name). The gist of the method: (§3)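 CEM human lymphoblastic and L1210 murine leukemia cells were grown in culture with drug for 48 h, at concentrations up to 10 μM. The read-out was growth inhibition, given as ID50 or, where ID50 was not reached, as percent inhibition at 10 μM. Values are averages of triplicate experiments.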

Test [6] concerns the target T1, Dihydrofolate reductase (Mus musculus) (UniProt P00375).
T1 sequence (whole entry): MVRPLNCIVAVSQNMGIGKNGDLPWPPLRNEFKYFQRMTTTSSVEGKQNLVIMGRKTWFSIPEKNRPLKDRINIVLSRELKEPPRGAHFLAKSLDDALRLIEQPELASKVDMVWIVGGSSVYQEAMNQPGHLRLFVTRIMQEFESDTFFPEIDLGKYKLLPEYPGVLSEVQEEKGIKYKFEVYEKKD
As to the kind of experiment: Compound is evaluated for binding to L1210 mouse leukemia cells dihydrofolate reductase using ligand-binding assay.

Test [7] relates to L1210. Briefly: Compound is evaluated for activity against L1210 leukemia in mice, at dose 80 mg/kg. It counts as functional, Mus musculus. The gist of the method:
as §2

Test [8] has as its system L1210. As to the kind of experiment: Compound is evaluated for increase in life span against L1210 leukemia in mice, at dose 80 mg/kg. It counts as functional. The following applies: Mus musculus. The gist of the method:
as §1

For test [9], the system named is CCRF-CEM. Briefly: Compound is tested for the inhibition of growth of human lymphoblastic leukemia cells (CEM). It counts as functional. The following applies: read-out: ID50 (the source's name). The gist of the method:
as §3

The test system of test [10] is L1210. As to the kind of experiment: Compound is evaluated for activity against L1210 leukemia in mice, at dose 160 mg/kg. It counts as functional, Mus musculus. A digest of the protocol: as §2

pIC50: −log10 of the molar value.

One may read the ILS as how much longer treated animals lived than controls.

Sequence of Dihydrofolate reductase (Lactobacillus casei) (P00381 whole entry): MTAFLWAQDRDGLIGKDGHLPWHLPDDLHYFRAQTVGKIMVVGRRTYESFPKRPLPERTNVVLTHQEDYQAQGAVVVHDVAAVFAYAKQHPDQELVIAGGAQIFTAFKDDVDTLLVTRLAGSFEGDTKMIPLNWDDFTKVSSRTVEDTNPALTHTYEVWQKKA

On to `CN(Cc1cnc2nc(N)nc(N)c2n1)c1ccc(C(=O)NC(CCC(=O)NCc2ccc(Cl)cc2)C(=O)NCc2ccc(Cl)cc2)cc1` (stereo not given), for which the ID50 in [1] worked out at 2300 nM; in test [6], 180 nM. Further, the ILS at 160 mg/kg in [2] was 44%. The “Median T/C” value in test [3] came to 11 days; in [4], 13 days. For the same compound, the values for the pIC50 in test [5] and in [9] were 5.18 and under 5.00, respectively. Also, the MTX equivalent came to 65 mg/kg in test [7] and 130 mg/kg in [10]. Besides, the ILS at 80 mg/kg in test [8] is 22%.
